From ChEMBL document CHEMBL1764995, “Design, synthesis, and evaluation of novel 3,6-diaryl-4-aminoalkoxyquinolines as selective agonists of somatostatin receptor subtype 2” (J Med Chem, 2011) come the findings set out here.

The target of data set [1] is T1, Somatostatin receptor type 2 (Homo sapiens, UniProt P30874). As to the kind of experiment: Agonist activity at human SST2 expressed in CHO cells assessed as inhibition of forskolin-stimulated cAMP release after 40 mins by luminescence assay. It counts as functional, cell-based.
T1 sequence (P30874 whole entry): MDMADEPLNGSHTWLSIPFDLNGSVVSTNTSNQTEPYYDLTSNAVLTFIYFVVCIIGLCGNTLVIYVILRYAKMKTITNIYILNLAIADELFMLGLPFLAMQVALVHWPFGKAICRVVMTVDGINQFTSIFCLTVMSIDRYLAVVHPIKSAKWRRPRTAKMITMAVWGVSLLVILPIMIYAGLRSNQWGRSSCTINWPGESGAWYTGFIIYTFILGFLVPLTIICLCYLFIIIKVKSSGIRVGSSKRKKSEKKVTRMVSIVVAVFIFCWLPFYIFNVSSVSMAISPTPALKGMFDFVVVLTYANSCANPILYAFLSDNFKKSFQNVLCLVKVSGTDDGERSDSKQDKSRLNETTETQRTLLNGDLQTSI
For data set [2], the target named is T1, Somatostatin receptor type 2. As to the kind of experiment: Displacement of I125-somatostatin-14 from human SST2 expressed in CHO cells after 3 hrs by scintillation counting. Type of data set: cell-based.
In data set [3] the target is T2, Gonadotropin-releasing hormone receptor (Homo sapiens, UniProt P30968).
T2 sequence (P30968 whole entry): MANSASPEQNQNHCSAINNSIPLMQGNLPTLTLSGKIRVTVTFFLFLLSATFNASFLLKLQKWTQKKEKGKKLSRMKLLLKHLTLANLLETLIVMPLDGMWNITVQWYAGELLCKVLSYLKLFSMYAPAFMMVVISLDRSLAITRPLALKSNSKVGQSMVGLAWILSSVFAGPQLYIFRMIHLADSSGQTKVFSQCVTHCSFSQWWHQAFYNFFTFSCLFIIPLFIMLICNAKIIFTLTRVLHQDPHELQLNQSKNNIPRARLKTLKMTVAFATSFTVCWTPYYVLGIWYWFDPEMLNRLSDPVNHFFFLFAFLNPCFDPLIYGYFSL
As to the kind of experiment: Antagonist activity at GnRH receptor by GnRH. It counts as functional.

Data set [4] can be described thus: Plasma clearance in dog at 2 mg/kg, iv and 10 mg/kg, po. Type of data set: ADME, organism-based, Canis lupus familiaris.
Data set [5] is described as follows: Half life in dog at 2 mg/kg, iv and 10 mg/kg, po. It counts as ADME, organism-based, Canis lupus familiaris. The note with it: in vivo.
Data set [6] in a line: Volume of distribution at steady state in dog at 2 mg/kg, iv and 10 mg/kg, po. The following applies: in vivo, read-out: Vdss. Type of data set: ADME, organism-based, Canis lupus familiaris.
The species named for data set [7] is Homo sapiens. As to the kind of experiment: Selectivity for human SST2 over human SST1. The procedure, abridged:
(§1)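 Human sst1, sst2, sst3, sst4 or sst5 stably expressed in CHO cells; membrane displacement of 0.1 nM 125I-somatostatin-14 by compound 0-10000 nM, 30 min tracer preincubation then 3 h at room temperature, filtration and scintillation counting; selectivity taken from the binding values across subtypes.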

The species entered for data set [8] is Homo sapiens. The data set is described as follows: Selectivity for human SST2 over human SST3. The method, boiled down: as §1
The species named for data set [9] is Homo sapiens. The data set is described as follows: Selectivity for human SST2 over human SST5. The method, boiled down: as §1
Data set [10] in a line: Plasma clearance in rat at 2 mg/kg, iv and 10 mg/kg, po. Type of data set: ADME, organism-based.
Data set [11] is described as follows: Half life in rat at 2 mg/kg, iv and 10 mg/kg, po. Type of data set: ADME, organism-based. The following applies: in vivo.
A short description of data set [12]: Volume of distribution at steady state in rat at 2 mg/kg, iv and 10 mg/kg, po. The following applies: in vivo, read-out: Vdss. It counts as ADME, organism-based.
Data set [13] in a line: Oral bioavailability in rat at 2 mg/kg, iv and 10 mg/kg, po iv. Type of data set: ADME, organism-based. The note with it: in vivo.
Data set [14] in a line: Plasma clearance in rat at 2 mg/kg, iv and 5 mg/kg, po. Type of data set: ADME, organism-based.
A short description of data set [15]: Half life in rat at 2 mg/kg, iv and 5 mg/kg, po. It counts as ADME, organism-based. The following applies: in vivo.
The nature of data set [16]: Volume of distribution at steady state in rat at 2 mg/kg, iv and 5 mg/kg, po. It counts as ADME, organism-based. The note with it: in vivo, read-out: Vdss.
The nature of data set [17]: Oral bioavailability in rat at 2 mg/kg, iv and 5 mg/kg, po. It counts as ADME, organism-based. The note with it: in vivo.
Data set [18] in a line: Plasma clearance in dog at 0.125 mg/kg, iv. Type of data set: ADME, organism-based, Canis lupus familiaris. Also on record: dose 0.125 mg/kg, route intravenous. The procedure, abridged: (§2)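 Dog PK after 0.125 mg/kg iv; plasma clearance (mL/min/kg), half-life (h) and steady-state volume of distribution (L/kg).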
Data set [19] is described as follows: Half life in dog at 0.125 mg/kg, iv. Type of data set: ADME, organism-based, Canis lupus familiaris. Also on record: dose 0.125 mg/kg, route intravenous. The following applies: in vivo. The procedure, abridged:
as §2

Data set [20] in a line: Volume of distribution at steady state in dog at 0.125 mg/kg, iv. Type of data set: ADME, organism-based, Canis lupus familiaris. Also on record: dose 0.125 mg/kg, route intravenous. The note with it: in vivo, read-out: Vdss. The procedure, abridged: as §2
In data set [21] the test system is Rattus norvegicus. The data set is described as follows: Antiangiogenic activity against laser-induced choroidal neovascularization rat model assessed as reduction in neovascular lesion area at 5 ug, intraocular administered once every 4 days. Set-up: scale not given: the % may be the effect or the level left. It counts as functional. The method, boiled down:
(§3)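 Laser-induced choroidal neovascularization in male Brown Norway rats (175-225 g). After lasering and topical 0.5% proparacaine, 5 μL vehicle (5% ethanol in PBS) or compound injected intravitreally 3 mm posterior to iris on days 0, 4 and 8; neovascular lesion area measured.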

Data set [22] relates to Rattus norvegicus. The data set is described as follows: Antiangiogenic activity against laser-induced choroidal neovascularization rat model assessed as reduction in neovascular lesion area at 15 ug, intraocular administered once every 4 days. Also on record: scale not given: the % may be the effect or the level left. Type of data set: functional. The procedure, abridged:
as §3

The test system of data set [23] is Rattus norvegicus. As to the kind of experiment: Antiangiogenic activity against laser-induced choroidal neovascularization rat model assessed as reduction in neovascular lesion area, intraocular administered once every 4 days. It counts as functional, organism-based. The note with it: Eye. The method, boiled down: as §3
Data set [24] deals with Rattus norvegicus. The data set is described as follows: Inhibition of secretagogue-induced growth hormone release in iv dosed Wistar rat plasma after 50 mins before secretagogue challenge measured after every 5 to 15 mins. Type of data set: functional, organism-based. The method, boiled down:
(§4)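 Female Wistar rats (200-250 g) with jugular and carotid cannulas, pentobarbital-anesthetized (50 mg/kg ip); vehicle or compound given iv via jugular cannula, GH secretagogue (10 μg/kg iv) 50 min later.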

Data set [25] relates to Rattus norvegicus. The data set is described as follows: Inhibition of secretagogue-induced growth hormone release in Wistar rat assessed as reduction in plasma growth hormone area under the curve at 0.2 mg/kg, iv treated 50 mins before secretagogue challenge measured after every 5 to 15 mins. Type of data set: functional. Set-up: scale not given: the % may be the effect or the level left. The method, boiled down:
as §4

For data set [26], the system named is Rattus norvegicus. The data set is described as follows: Inhibition of secretagogue-induced growth hormone release in Wistar rat assessed as reduction in plasma growth hormone area under the curve at 2 mg/kg, iv treated 50 mins before secretagogue challenge measured after every 5 to 15 mins. Type of data set: functional. Also on record: scale not given: the % may be the effect or the level left. The procedure, abridged: as §4

Data set [27] is described as follows: Aqueous solubility of the compound. It counts as physicochemical. The following applies: buffer.

pIC50, pKi: −log10 of the molar value. Where only a bound is given, the exact number is not on record here.

Take `Cc1cc(C)cc(-c2cnc3cc(Cl)c(-c4ccc(F)nc4)cc3c2OCC[C@H]2CCCCN2)c1`: in data set [1], the pIC50 (usually the negative decadic logarithm of the IC50, by convention in mol/L) was 8.33. For the same compound, in data set [2], the negative logarithm of the Ki (pKi) – broadly, the negative decadic logarithm of the Ki, by convention in mol/L – was 9.92.

For `Cc1cc(C)cc(-c2cnc3cc(Cl)c(-c4cccc(C(N)=O)c4)cc3c2OCCCN)c1`, the pIC50 in data set [1] is 9.42. In addition, the pKi in [2] is 10.10.

Compound `Cc1cc(C)cc(-c2c(OCC[C@H]3CCCCN3)c3cc(-c4ccc(F)cc4)c(Cl)cc3[nH]c2=O)c1` gave a negative-log Ki (pKi) in [2] of 8.82.

`Cc1cc(C)cc(-c2c(OCCC3CCCCN3)c3cc(-c4ccncn4)c(Cl)cc3[nH]c2=O)c1` (configuration not stated) gave a pIC50 in data set [3] of 8.49. Further, in data set [2], the pKi was 5.85.

As for `Cc1cc(C)cc(-c2cnc3cc(Cl)c(-c4ccc(O)cc4)cc3c2OCC[C@H]2CCCCN2)c1`, the pIC50 in data set [1] is 9.42. The negative-log Ki (pKi) in data set [2] was 10.10.

Consider `Cc1cc(C)cc(-c2cnc3cc(Cl)c(-c4cccnc4)cc3c2OCC[C@H]2CCCCN2)c1`, for which the pIC50 in data set [1] was 8.08. In data set [2], this compound showed a negative-log Ki (pKi) of 9.89.

Turning to `Cn1cc(-c2cc3c(OCC[C@H]4CCCCN4)c(-c4cccc(CO)c4)cnc3cc2Cl)cn1`, in data set [1], the pIC50 was 8.08. In data set [2], this compound gave a negative logarithm of the Ki (pKi) of 9.89.

In turn, `Cc1cc(C)cc(-c2cnc3cc(Cl)c(C(=O)Nc4ccncn4)cc3c2OCC[C@H]2CCCCN2)c1` showed a pIC50 in [3] of 5.61. In data set [2], this compound showed a negative-log Ki (pKi) of 7.70.

`Cc1cc(C)cc(-c2cnc3cc(Cl)c(-c4ccc(=O)[nH]c4)cc3c2OCC[C@H]2CCCCN2)c1`: the clearance in [4] was 5 mL/min/kg. The half-life (in general, the time needed for the level to fall by half in the phase considered) in data set [5] is 0.55 h. Further, the Vd in data set [6] was determined as 0.094 L/kg. Further, the fold change (FC) in the data set filed under Homo sapiens [7], in the data set filed under Homo sapiens [8] and in the data set listed under Homo sapiens [9] was over 1000 each time. The pIC50 in data set [1] was 9.54. In addition, the negative-log Ki (pKi) in data set [2] is 9.57.

In the case of `Cc1cc(C)cc(-c2cnc3cc(Cl)c(-c4ccncc4)cc3c2OCC[C@H]2CCCCN2)c1`, in [1], the pIC50 was 7.70. In data set [2], this compound had a pKi of 9.96.

In turn, `Cc1cc(C)cc(-c2cnc3cc(Cl)c(-c4cnn(C)c4)cc3c2OCC[C@H]2CCCCN2)c1` displayed a clearance in [10] of 14 mL/min/kg. In data set [11], this compound gave a half-life of 3.7 h. Moreover, the Vd in data set [12] was determined as 3.1 L/kg. In addition, the bioavailability (commonly the share of a dose that reaches the circulation, judged against a reference dose that is usually intravenous) in data set [13] is 27%. The fold change (FC) in the data set filed under Homo sapiens [7], in the data set listed under Homo sapiens [8] and in the data set listed under Homo sapiens [9] was over 1000 throughout.

In the case of `OCc1cccc(-c2ccc3ncc(-c4cccc(CO)c4)c(OCC[C@H]4CCCCN4)c3c2)c1`, the pIC50 in [1] is 7.96. This compound also gave a pKi in data set [2] of 9.89.

Turning to `Cc1cc(C)cc(-c2cnc3cc(Cl)c(-c4ccc(N)nc4)cc3c2OCC[C@H]2CCCCN2)c1`, the pIC50 in data set [1] was 7.47. This compound also showed a pKi in data set [2] of 9.22.

In the case of `Cc1cc(C)cc(-c2cnc3cc(Cl)c(-c4ccc(CO)cc4)cc3c2OCC[C@H]2CCCCN2)c1`, in [1], the pIC50 was 7.89. The compound also showed a pKi in data set [2] of 10.00.

Consider `Cc1cc(C)cc(-c2cnc3cc(Cl)c(-c4cccc(O)c4)cc3c2OCC[C@H]2CCCCN2)c1`, for which, in [1], the pIC50 is 8.96. In [2], the pKi is 10.43.

Turning to `Cc1cc(C)cc(-c2cnc3cc(Cl)c(-c4cccc(O)c4)cc3c2OCCCN)c1`, the clearance stood at 52 mL/min/kg in data set [14] and 7.1 mL/min/kg in data set [18]. The half-life in data set [15] is 2.9 h; in [19], 11 h. Further, the Vd in [16] stood at 9.4 L/kg; in [20], 5.7 L/kg. In data set [17], this compound came in with a bioavailability of 17%. For the same compound, the Activity is 35% in the data set on Rattus norvegicus [21]; 53% in the data set on Rattus norvegicus [22]; “Dose-dependent effect” with Rattus norvegicus [23]; 38% in the data set on Rattus norvegicus [25]; 91% with Rattus norvegicus [26]. The inhibition entry in the data set with Rattus norvegicus [24] is “Dose-dependent effect”. Further, the pIC50 in data set [1] was 8.32. For the same compound, the pKi in data set [2] is 10.60. Besides, the solubility entry in data set [27] is “Insoluble”.

For the compound `COc1ccc(-c2cc3c(OCC[C@H]4CCCCN4)c(-c4cc(C)cc(C)c4)cnc3cc2Cl)cn1`, in data set [1], the pIC50 was 7.30. The compound also gave a pKi in data set [2] of 9.19.

Turning to `Cc1cc(C)cc(-c2cnc3cc(Cl)c(-c4ccc(Cl)nc4)cc3c2OCC[C@H]2CCCCN2)c1`, in [1], the pIC50 is 7.96. In [2], this compound gave a pKi of 9.89.

Take `Cc1cc(C)cc(-c2cnc3cc(Cl)c(-c4cccc(C(N)=O)c4)cc3c2OCC[C@H]2CCCCN2)c1`: the pIC50 in data set [1] is 9.41. The compound further had a pKi in data set [2] of 10.42.
